Source: ChEMBL document CHEMBL1149316, “Bioisosteric modifications of 2-arylureidobenzoic acids: selective noncompetitive antagonists for the homomeric kainate receptor subtype GluR5” (J Med Chem, 2004)
Values belong to the compound of their own block, whether it stands above or below them. The source made the active and inactive calls. The rule behind the calls is not given here.

Tests used:
[1] = biological target: T1, Glutamate receptor ionotropic, kainate 1 (Homo sapiens, UniProt P39086); experiment: Antagonist activity at human homomeric GluR5 expressed in HEK293 cells assessed as inhibition of intracellular calcium concentration by FLIPR assay; assay type: functional, cell-based
Glutamate receptor 3 = Glutamate receptor 3 (Rattus norvegicus, UniProt P19492); experiment: Antagonist activity at rat homomeric recombinant GluR3 expressed in HEK293 cells assessed as inhibition of intracellular calcium concentration by FLIPR assay; assay type: functional, cell-based
Procedure, shortened: (§1)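 AMPA-subunit HEK293 lines were grown with 100 μg/mL SPD 502 in the medium. Cells were loaded with 2 μM Fluo-4-AM for 30 min at room temperature and washed into Na⁺-free Ringer at pH 7.4. All solutions contained 100 μM cyclothiazide. Test compound was preincubated 1.5 min before 25 μM Glu (final) was added. The Ca²⁺ rise was read by FLIPR at room temperature. Solvent (EtOH or DMSO) was ≤1.0%.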

[2] = biological target: Glutamate receptor ionotropic, kainate 2 (Homo sapiens, UniProt Q13002); experiment: Antagonist activity at human homomeric GluR6 expressed in HEK293 cells assessed as inhibition of intracellular calcium concentration by FLIPR assay; assay type: functional, cell-based
Procedure, shortened: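 Stably transfected HEK293 cells were grown in DMEM with 10% FCS at 37 °C. Cells were plated on PEI-coated plates 24 h before loading with 2 μM Fluo-4-AM for 60 min at room temperature, then washed into Na⁺-free Ringer at pH 7.4. Test compound was preincubated 1.5 min, then 0.2 μM domoic acid (final) was added. The Ca²⁺ rise was read by FLIPR (ex 488 nm, em 510–570 nm). IC50 reported.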

Glutamate receptor 1 = Glutamate receptor 1 (Rattus norvegicus, UniProt P19490); experiment: Antagonist activity at rat homomeric recombinant GluR1 expressed in HEK293 cells assessed as inhibition of intracellular calcium concentration by FLIPR assay; assay type: functional, cell-based; procedure, shortened: as §1
[3] = biological target: T1, Glutamate receptor ionotropic, kainate 1; experiment: Displacement of [3HATPA from human recombinant GluR5
Procedure, shortened: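 GluR5 HEK293 membranes were washed in 50 mM Tris-HCl (pH 7.1) at 0–4 °C and centrifuged at 27000g. 46–84 μg protein was incubated with 3 nM [³H]ATPA for 60 min at 2 °C. Nonspecific binding was defined with 0.6 mM Glu. Binding was stopped by rapid filtration and counted by liquid scintillation. Compounds were tested at 3–30 μM.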

Glutamate receptor 2 = Glutamate receptor 2 (Rattus norvegicus, UniProt P19491); experiment: Antagonist activity at rat homomeric recombinant GluR2 expressed in HEK293 cells assessed as inhibition of intracellular calcium concentration by FLIPR assay; assay type: functional, cell-based
Procedure, shortened: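 Cells were loaded with 2 μM Fluo-4-AM for 30 min at room temperature and washed into Na⁺-free Ringer at pH 7.4. All solutions contained 100 μM cyclothiazide. The Ca²⁺ rise was read by FLIPR at room temperature. Solvent (EtOH or DMSO) was ≤1.0%.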

Mus musculus = experiment: Effect on ATPA-induced rigidity in mouse dosed intravenously 30 mins before ATPA administration; assay type: functional; settings: iv
Procedure, shortened: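 Female NMRI mice (20–25 g) received test substance iv (n = 8 per dose) 30 min before iv ATPA at 30 mg/kg. ATPA was given at 3 mg/mL in saline, pH 7. Rigidity was scored 30 min after ATPA as loss of righting and lack of movement on a 45° grid. Results were taken as the percent of mice rigid, and ED50 was derived.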

Glutamate receptor 4 = Glutamate receptor 4 (Rattus norvegicus, UniProt P19493); experiment: Antagonist activity at rat homomeric recombinant GluR4 expressed in HEK293 cells assessed as inhibition of intracellular calcium concentration by FLIPR assay; assay type: functional, cell-based; procedure, shortened: as §1
[4] = biological target: Glutamate receptor 3 (Rattus norvegicus) (UniProt P19492); experiment: Antagonist activity at rat homomeric recombinant GluR3 expressed in HEK293 cells assessed as inhibition of intracellular calcium concentration at 30 uM by FLIPR assay; assay type: functional, cell-based; procedure, shortened: as §1
[5] = biological target: Glutamate receptor 1 (Rattus norvegicus) (UniProt P19490); experiment: Antagonist activity at rat homomeric recombinant GluR1 expressed in HEK293 cells assessed as inhibition of intracellular calcium concentration at 30 uM by FLIPR assay; assay type: functional, cell-based; procedure, shortened: as §1
[6] = biological target: Glutamate receptor 2 (Rattus norvegicus) (UniProt P19491); experiment: Antagonist activity at rat homomeric recombinant GluR2 expressed in HEK293 cells assessed as inhibition of intracellular calcium concentration at 30 uM by FLIPR assay; assay type: functional, cell-based; procedure, shortened: as §1
[7] = biological target: Glutamate receptor 4 (Rattus norvegicus) (UniProt P19493); experiment: Antagonist activity at rat homomeric recombinant GluR4 expressed in HEK293 cells assessed as inhibition of intracellular calcium concentration at 30 uM by FLIPR assay; assay type: functional, cell-based; procedure, shortened: as §1

Sequence of Glutamate receptor 2 (P19491 whole entry): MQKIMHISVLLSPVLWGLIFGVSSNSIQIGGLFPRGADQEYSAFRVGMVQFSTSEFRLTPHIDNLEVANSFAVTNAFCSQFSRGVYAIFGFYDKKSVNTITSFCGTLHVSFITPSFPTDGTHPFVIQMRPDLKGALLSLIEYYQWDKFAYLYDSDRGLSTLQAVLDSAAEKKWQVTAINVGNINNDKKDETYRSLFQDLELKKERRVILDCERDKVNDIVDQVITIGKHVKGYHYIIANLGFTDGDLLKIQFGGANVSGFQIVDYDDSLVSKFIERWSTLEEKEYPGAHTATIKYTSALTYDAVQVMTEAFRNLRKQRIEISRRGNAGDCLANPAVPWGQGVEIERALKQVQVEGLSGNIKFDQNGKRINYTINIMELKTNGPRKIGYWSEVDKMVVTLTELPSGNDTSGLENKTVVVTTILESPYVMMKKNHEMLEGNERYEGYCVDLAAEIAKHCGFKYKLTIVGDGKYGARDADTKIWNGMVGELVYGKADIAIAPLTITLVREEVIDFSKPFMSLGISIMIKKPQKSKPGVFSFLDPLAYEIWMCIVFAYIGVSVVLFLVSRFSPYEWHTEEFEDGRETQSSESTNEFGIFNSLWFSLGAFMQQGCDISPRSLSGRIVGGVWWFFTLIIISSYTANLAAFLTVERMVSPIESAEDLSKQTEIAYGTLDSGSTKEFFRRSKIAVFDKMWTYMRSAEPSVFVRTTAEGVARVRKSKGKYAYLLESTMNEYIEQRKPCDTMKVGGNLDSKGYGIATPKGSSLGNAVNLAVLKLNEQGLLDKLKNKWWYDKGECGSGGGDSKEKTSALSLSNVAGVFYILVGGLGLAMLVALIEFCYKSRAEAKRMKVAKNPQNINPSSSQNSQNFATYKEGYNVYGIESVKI
Sequence of Glutamate receptor 2 (Rattus norvegicus) (P19491 whole entry): as above
Sequence of Glutamate receptor 1 (Rattus norvegicus) (P19490 whole entry): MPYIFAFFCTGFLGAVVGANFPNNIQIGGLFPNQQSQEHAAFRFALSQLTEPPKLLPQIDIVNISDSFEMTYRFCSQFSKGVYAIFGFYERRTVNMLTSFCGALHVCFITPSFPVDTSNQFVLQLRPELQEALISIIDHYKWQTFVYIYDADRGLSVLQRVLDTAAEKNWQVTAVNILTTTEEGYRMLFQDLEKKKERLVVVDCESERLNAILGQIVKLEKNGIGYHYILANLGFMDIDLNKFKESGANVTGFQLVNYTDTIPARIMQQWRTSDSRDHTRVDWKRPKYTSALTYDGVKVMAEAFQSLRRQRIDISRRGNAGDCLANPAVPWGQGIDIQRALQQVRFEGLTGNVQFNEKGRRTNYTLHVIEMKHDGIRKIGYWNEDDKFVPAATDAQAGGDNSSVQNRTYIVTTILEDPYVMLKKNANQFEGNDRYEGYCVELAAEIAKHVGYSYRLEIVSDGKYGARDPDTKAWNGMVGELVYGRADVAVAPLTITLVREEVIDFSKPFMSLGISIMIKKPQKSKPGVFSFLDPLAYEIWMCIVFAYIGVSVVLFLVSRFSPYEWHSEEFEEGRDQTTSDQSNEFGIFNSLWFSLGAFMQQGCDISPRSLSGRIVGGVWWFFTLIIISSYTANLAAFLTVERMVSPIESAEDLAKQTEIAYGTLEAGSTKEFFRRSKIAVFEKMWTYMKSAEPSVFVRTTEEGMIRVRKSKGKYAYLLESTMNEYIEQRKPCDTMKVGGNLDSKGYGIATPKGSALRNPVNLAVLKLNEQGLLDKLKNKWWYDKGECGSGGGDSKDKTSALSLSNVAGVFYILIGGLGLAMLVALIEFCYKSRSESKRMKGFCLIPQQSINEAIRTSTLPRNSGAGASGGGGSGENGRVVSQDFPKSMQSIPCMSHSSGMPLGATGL
Sequence of Glutamate receptor 1 (P19490 whole entry): as above
Sequence of Glutamate receptor 3 (Rattus norvegicus) (P19492 whole entry): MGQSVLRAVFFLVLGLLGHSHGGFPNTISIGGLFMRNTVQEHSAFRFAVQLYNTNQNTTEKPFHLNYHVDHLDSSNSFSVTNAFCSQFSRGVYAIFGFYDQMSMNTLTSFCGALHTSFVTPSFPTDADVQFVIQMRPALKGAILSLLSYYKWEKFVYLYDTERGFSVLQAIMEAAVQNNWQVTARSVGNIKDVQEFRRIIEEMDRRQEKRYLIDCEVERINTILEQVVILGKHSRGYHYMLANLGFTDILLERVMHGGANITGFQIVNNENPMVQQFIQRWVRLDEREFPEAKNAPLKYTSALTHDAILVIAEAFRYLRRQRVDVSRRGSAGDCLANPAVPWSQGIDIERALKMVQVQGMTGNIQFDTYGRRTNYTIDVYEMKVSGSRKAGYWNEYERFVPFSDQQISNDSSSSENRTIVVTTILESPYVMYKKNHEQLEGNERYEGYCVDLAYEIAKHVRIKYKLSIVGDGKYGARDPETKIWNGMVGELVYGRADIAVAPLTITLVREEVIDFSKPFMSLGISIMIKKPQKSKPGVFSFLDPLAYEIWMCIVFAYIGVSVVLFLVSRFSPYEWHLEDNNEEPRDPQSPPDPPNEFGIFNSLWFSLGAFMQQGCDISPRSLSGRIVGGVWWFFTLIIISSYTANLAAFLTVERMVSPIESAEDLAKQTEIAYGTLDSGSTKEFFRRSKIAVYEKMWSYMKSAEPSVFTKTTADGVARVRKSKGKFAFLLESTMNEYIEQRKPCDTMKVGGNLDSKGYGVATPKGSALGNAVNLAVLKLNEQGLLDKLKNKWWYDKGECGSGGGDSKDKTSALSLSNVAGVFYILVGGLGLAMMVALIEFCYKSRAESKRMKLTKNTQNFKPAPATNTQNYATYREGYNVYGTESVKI
Sequence of Glutamate receptor 3 (P19492 whole entry): as above
Sequence of Glutamate receptor ionotropic, kainate 2 (Q13002 whole entry): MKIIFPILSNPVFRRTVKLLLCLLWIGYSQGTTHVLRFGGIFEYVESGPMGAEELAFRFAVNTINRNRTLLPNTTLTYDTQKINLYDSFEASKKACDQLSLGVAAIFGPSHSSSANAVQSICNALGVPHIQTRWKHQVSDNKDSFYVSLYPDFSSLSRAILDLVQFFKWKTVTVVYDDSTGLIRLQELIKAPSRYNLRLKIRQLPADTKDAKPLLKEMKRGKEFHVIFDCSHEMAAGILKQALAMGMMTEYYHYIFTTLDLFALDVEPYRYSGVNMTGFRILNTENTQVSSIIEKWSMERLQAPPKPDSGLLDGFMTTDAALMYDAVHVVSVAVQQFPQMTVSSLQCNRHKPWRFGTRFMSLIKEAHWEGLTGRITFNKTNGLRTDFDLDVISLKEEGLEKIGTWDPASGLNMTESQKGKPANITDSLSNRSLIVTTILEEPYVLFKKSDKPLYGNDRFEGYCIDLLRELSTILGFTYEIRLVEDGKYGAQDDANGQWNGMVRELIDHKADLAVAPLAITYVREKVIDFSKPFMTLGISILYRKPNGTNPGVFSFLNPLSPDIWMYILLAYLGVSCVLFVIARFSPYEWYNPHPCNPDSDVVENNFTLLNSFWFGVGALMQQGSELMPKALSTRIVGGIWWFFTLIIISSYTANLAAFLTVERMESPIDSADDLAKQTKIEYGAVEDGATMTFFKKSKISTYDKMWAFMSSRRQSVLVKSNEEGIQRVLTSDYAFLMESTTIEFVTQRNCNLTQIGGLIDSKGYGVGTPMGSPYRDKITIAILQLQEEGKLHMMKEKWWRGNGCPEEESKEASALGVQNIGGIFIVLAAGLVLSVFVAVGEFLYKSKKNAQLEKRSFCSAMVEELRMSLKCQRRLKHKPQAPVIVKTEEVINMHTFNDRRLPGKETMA
T1 sequence (P39086 whole entry): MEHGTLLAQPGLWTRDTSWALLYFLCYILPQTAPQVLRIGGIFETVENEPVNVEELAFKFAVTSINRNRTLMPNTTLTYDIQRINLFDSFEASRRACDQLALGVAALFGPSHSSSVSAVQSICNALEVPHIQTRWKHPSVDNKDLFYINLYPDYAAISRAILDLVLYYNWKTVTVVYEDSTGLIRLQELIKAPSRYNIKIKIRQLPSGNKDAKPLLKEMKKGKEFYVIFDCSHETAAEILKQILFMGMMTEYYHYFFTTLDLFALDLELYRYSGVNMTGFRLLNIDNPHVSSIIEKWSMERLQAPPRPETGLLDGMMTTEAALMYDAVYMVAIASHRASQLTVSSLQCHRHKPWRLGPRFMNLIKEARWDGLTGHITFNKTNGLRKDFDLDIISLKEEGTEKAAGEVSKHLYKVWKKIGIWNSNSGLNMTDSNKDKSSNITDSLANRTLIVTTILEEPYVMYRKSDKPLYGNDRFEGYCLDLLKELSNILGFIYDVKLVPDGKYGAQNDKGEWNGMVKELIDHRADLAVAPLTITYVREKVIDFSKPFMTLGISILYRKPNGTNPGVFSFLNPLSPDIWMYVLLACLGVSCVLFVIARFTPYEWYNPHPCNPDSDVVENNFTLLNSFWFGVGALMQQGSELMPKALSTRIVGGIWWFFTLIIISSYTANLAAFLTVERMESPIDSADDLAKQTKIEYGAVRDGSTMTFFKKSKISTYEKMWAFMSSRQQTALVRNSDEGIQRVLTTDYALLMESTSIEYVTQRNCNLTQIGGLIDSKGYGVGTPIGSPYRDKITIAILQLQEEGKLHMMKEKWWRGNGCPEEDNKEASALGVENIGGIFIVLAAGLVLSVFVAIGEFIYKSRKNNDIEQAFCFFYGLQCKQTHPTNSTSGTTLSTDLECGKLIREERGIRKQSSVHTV

Compound: COC(=O)c1ccc(Cl)cc1NC(=O)Nc1cccc(Br)c1
IC50 [1]: > 30 µM

IC50 (Glutamate receptor 3): > 100 µM
IC50 [2]: 37 µM
IC50 (Glutamate receptor 1): > 100 µM
IC50 [3]: > 30 µM
IC50 [1]: 1.5 µM
IC50 (Glutamate receptor 2): > 100 µM
IC50 (Glutamate receptor 4): > 100 µM
Compound: O=C(Nc1cccc(Br)c1)Nc1cc(Cl)ccc1S(=O)(=O)O
ED50 (Mus musculus): 29 mg/kg

IC50 (Glutamate receptor 3): > 100 µM
Activity [4]: inactive
IC50 (Glutamate receptor 1): > 100 µM
Activity [5]: inactive
Activity [6]: inactive
IC50 (Glutamate receptor 2): > 100 µM
IC50 (Glutamate receptor 4): > 100 µM
Activity [7]: inactive
Compound: O=C(Nc1cccc(Br)c1)Nc1cc(Cl)ccc1C(=O)O

IC50 (Glutamate receptor 3): > 100 µM
Activity [4]: inactive
IC50 [2]: > 10 µM
IC50 (Glutamate receptor 1): > 100 µM
IC50 [3]: > 30 µM
IC50 [1]: 2 µM
Activity [5]: inactive
Activity [6]: inactive
IC50 (Glutamate receptor 2): > 100 µM
IC50 (Glutamate receptor 4): > 100 µM
Activity [7]: inactive
Compound: O=C(Nc1cccc(Br)c1)Nc1cc(Cl)ccc1-c1nnn[nH]1
ED50 (Mus musculus): 5.5 mg/kg

IC50 (Glutamate receptor 3): > 100 µM
Activity [4]: inactive
IC50 [2]: > 30 µM
IC50 (Glutamate receptor 1): > 100 µM
IC50 [3]: > 30 µM
IC50 [1]: 4.6 µM
Activity [5]: inactive
Activity [6]: inactive
IC50 (Glutamate receptor 2): > 100 µM
IC50 (Glutamate receptor 4): > 100 µM
Activity [7]: inactive
Compound: O=C(Nc1cccc(Br)c1)Nc1cc(Cl)ccc1-c1nc(=O)o[nH]1
ED50 (Mus musculus): > 100 mg/kg

Compound: O=C(Nc1cccc(C(F)(F)F)c1)Nc1cc(Cl)ccc1[N+](=O)[O-]
IC50 [1]: > 3 µM

Compound: O=C(Nc1cccc(C(F)(F)F)c1)Nc1cc(Cl)ccc1CO
IC50 [1]: > 10 µM

IC50 [1]: > 30 µM
Compound: O=C(Nc1cccc(C(F)(F)F)c1)Nc1cc(Cl)ccc1O

Compound: O=C(O)c1ccc(Cl)cc1Nc1c(Nc2cccc(Br)c2)c(=O)c1=O
IC50 [1]: > 30 µM

IC50 (Glutamate receptor 3): > 100 µM
Activity [4]: inactive
IC50 (Glutamate receptor 1): > 100 µM
Activity [5]: inactive
Activity [6]: inactive
IC50 (Glutamate receptor 4): > 100 µM
Activity [7]: inactive
Compound: O=C(Nc1ccc2ccccc2c1)Nc1cc(Cl)ccc1C(=O)O
ED50 (Mus musculus): > 30 mg/kg

IC50 (Glutamate receptor 3): > 100 µM
Activity [4]: inactive
IC50 [2]: > 50 µM
IC50 (Glutamate receptor 1): > 100 µM
IC50 [3]: > 30 µM
IC50 [1]: 3.6 µM
Activity [5]: inactive
Activity [6]: inactive
IC50 (Glutamate receptor 2): > 100 µM
IC50 (Glutamate receptor 4): > 100 µM
Activity [7]: inactive
Compound: O=C(O)Cc1ccc(Cl)cc1NC(=O)Nc1cccc(Br)c1
ED50 (Mus musculus): > 30 mg/kg

Compound: O=C(Nc1cccc(Br)c1)n1[nH]c(=O)c2ccc(Cl)cc21
IC50 [1]: > 50 µM

Compound: O=C(O)CCc1ccc(Cl)cc1NC(=O)Nc1cccc(Br)c1
IC50 [1]: > 30 µM

Compound: O=C(Nc1cccc(Br)c1)Oc1cc(Cl)ccc1C(=O)O
IC50 [1]: > 30 µM

Compound: O=C(Nc1cccc(Br)c1)Nc1cc(Cl)ccc1[N+](=O)[O-]
IC50 [1]: > 3 µM

Compound: N#Cc1ccc(Cl)cc1NC(=O)Nc1cccc(C(F)(F)F)c1
IC50 [1]: > 3 µM

Compound: Nc1ccc(Cl)cc1NC(=O)Nc1cccc(C(F)(F)F)c1
IC50 [1]: > 30 µM
